Assay results from ChEMBL document CHEMBL5532717, “Facile Halogenation of Antimicrobial Peptides As Demonstrated by Producing Bromotryptophan-Labeled Nisin Variants with Enhanced Antimicrobial Activity” (2024).
Converted amounts (≈) assume the structure as drawn. The source made the active and inactive calls. The calls are words filed in the database; no cut-off is given here.

Key:
[1] = test system: Bacillus cereus; experiment: Antibacterial activity against Bacillus cereus CH-85 assessed as reduction in bacterial growth by broth microdilution method; assay type: functional
How it was run: (§1)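 Broth microdilution MIC: inoculum adjusted to approximately 5 × 10^5 CFU/mL. Plates incubated overnight at 37 °C, or at 30 °C for L. lactis. MIC taken as the lowest concentration with no visible growth.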

[2] = test system: Enterococcus faecium; experiment: Antibacterial activity against vancomycin-resistant Enterococcus faecium LMG16003 assessed as reduction in bacterial growth by broth microdilution method; assay type: functional
How it was run: (§2)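 Broth microdilution per standard guidelines; inoculum about 5 × 10^5 CFU/mL. Incubated overnight at 37 °C. MIC taken as lowest concentration with no visible growth.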

[3] = test system: Enterococcus faecalis; experiment: Antibacterial activity against vancomycin-reistant Enterococcus faecalis LMG16216 assessed as reduction in bacterial growth by broth microdilution method; assay type: functional; how it was run: as §1
[4] = test system: Staphylococcus aureus; experiment: Antibacterial activity against methicillin-resistant Staphylococcus aureus LMG15975 assessed as reduction in bacterial growth by broth microdilution method; assay type: functional; how it was run: as §2
[5] = test system: Staphylococcus aureus; experiment: Antibacterial activity against Staphylococcus aureus LMG10147 assessed as reduction in bacterial growth by broth microdilution method; assay type: functional; how it was run: as §1
[6] = test system: Lactococcus lactis; experiment: Antibacterial activity against Lactococcus lactis MG1363 assessed as reduction in bacterial growth by broth microdilution method; assay type: functional; how it was run: as §1
[7] = test system: Bacillus cereus; experiment: Bactericidal activity against Bacillus cereus CH-85 incubated overnight in presence of lipid II by spot-on-lawn assay; assay type: functional, organism-based
How it was run: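 B. cereus CH-85 lawn: 0.1% (v/v) overnight-culture inoculum mixed into 1.5% (w/v) LB agar at 45 °C and poured. 5 μL of peptide spotted and dried. Purified lipid II (2 μL) then spotted at the edge of the inhibition halo. Plate incubated overnight at 37 °C and read for lipid II binding.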

[8] = test system: Bacillus cereus; experiment: Bactericidal activity against Bacillus cereus CH-85 at 15 microg/ml measured for 3 hrs by time-kill assay; assay type: functional, organism-based; settings: dose 15.0 µg/ml
How it was run: (§3)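 B. cereus CH-85 overnight culture diluted 50-fold in LB and grown at 37 °C with aeration to OD600 0.5, then adjusted to 5 × 10^5 cells/mL. Cells exposed to peptide at several concentrations in tubes at 37 °C, 180 rpm; untreated cells as negative control. Aliquots taken at time points, 10-fold serially diluted and plated on LB agar, incubated overnight at 37 °C, CFU/mL counted; triplicate.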

[9] = test system: Bacillus cereus; experiment: Bactericidal activity against Bacillus cereus CH-85 assessed as bacterial cell killing at 15 microg/ml measured for 3 hrs by time-kill assay; assay type: functional; settings: dose 15.0 µg/ml; how it was run: as §3

SMILES	MIC [1] [µg/mL]	MIC [2] [µg/mL]	MIC [3] [µg/mL]	MIC [4] [µg/mL]	MIC [5] [µg/mL]	MIC [6] [µg/mL]	Activity [7]	Activity [8]	Activity [9]
N[C@@H](Cc1c[nH]c2ccc(O)cc12)C(=O)O [OXITRIPTAN]	6.25 (≈ 28.4 µM)	6.25 (≈ 28.4 µM)	12.5 (≈ 56.8 µM)	> 12.5	12.5 (≈ 56.8 µM)	0.08 (≈ 0.363 µM)	–	–	–
N[C@@H](Cc1c[nH]c2ccccc12)C(=O)O [TRYPTOPHAN]	6.25 (≈ 30.6 µM)	3.13 (≈ 15.3 µM)	12.5 (≈ 61.2 µM)	6.25 (≈ 30.6 µM)	6.25 (≈ 30.6 µM)	0.04 (≈ 0.196 µM)	–	–	–
CCCCCCCCCC(=O)N[C@@H](Cc1c[nH]c2ccccc12)C(=O)N[C@H](CC(N)=O)C(=O)N[C@@H](CC(=O)O)C(=O)N[C@@H]1C(=O)NCC(=O)N[C@@H](CCCN)C(=O)N[C@@H](CC(=O)O)C(=O)N[C@H](C)C(=O)N[C@@H](CC(=O)O)C(=O)NCC(=O)N[C@H](CO)C(=O)N[C@@H]([C@H](C)CC(=O)O)C(=O)N[C@@H](CC(=O)c2ccccc2N)C(=O)O[C@@H]1C	–	–	–	–	–	–	Active	–	–
N[C@@H](Cc1c[nH]c2cc(Br)ccc12)C(=O)O	6.25 (≈ 22.1 µM)	3.13 (≈ 11.1 µM)	25 (≈ 88.3 µM)	6.25 (≈ 22.1 µM)	12.5 (≈ 44.2 µM)	0.08 (≈ 0.283 µM)	–	–	–
N[C@@H](Cc1c[nH]c2ccc(Br)cc12)C(=O)O	3.13 (≈ 11.1 µM)	3.13 (≈ 11.1 µM)	12.5 (≈ 44.2 µM)	3.13 (≈ 11.1 µM)	6.25 (≈ 22.1 µM)	0.04 (≈ 0.141 µM)	inactive	Active	Active
